Measured values from the EternaBench riboswitch data.

Test system: MS2 coat protein
Test: apparent Kd, MS2 coat protein; higher = weaker binding; RNA-MaP array; FMN 200 µM where present
Outline: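 Green signal from SNAP-549-labelled MS2 coat protein was normalised to red-channel RNA signal and to the median Fmax of control clusters. The protein was titrated from 0.7 or 1.5 nM, doubling to 3 µM, without and then with constant ligand, over designs transcribed by stalled E. coli RNA polymerase on Illumina sequencing-chip clusters, in 100 mM Tris-HCl pH 7.5, 80 mM KCl, 4 mM MgCl2, BSA, DTT, yeast tRNA and Tween-20. The apparent Kd is the median of filtered per-cluster binding-curve fits.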

[1] = designed as: OFF switch for flavin mononucleotide, no ligand
[2] = ligand present: flavin mononucleotide, designed as: OFF switch for flavin mononucleotide
[3] = designed as: ON switch for flavin mononucleotide, no ligand
[4] = ligand present: flavin mononucleotide, designed as: ON switch for flavin mononucleotide

| Sequence | apparent Kd [1] [nM] | apparent Kd [2] [nM] | apparent Kd [3] [nM] | apparent Kd [4] [nM] |
| --- | --- | --- | --- | --- |
| GGGAAGUGCCAGAAGGCUCCCGGAUUCCUAGGGAGAGGAUAUGGCACAUGAGGAUCACCCAUGUGGUAGAUCUGUUUCGAAGUG | 30.4 | 16.9 | – | – |
| UCAAAUACUGAGGAUAUAACGACUGAAUCCGCGUUAGAAGGUAGUACAUGAGGAUCACCCAUGUCAACCAGAGG | – | 18.7 | – | – |
| AAUAAACUCACAGGAUAUAGCAGAGGUCGCGUAAACUUACAGGCGACUAUGCUAGAAGGGUGACCACAUGAGGAUCACCCAUGU | – | – | 836 | 161 |
| GCGUAGUUCUAGAAGGUGCUAGCGAUAAGCUAGCAAGGAUAUAGACAUGAGGAUCACCCAUGUCUUUGUGACAUCGACAUACGC | 5.62 | 7.03 | – | – |
| GCUUAAGUAGGAUAUACUUGGGCUCGGCUGAUGUGCCUAAAACAUGAGGAUCACCCAUGUAGAAGGACUAAAGC | 13.9 | 12.1 | – | – |
| AACCUGAGGCUUUGCUUUAGGUGAACAUGAGGAUCACCCAUGUAGGAUAUGGUAGGCUUUGCUUACCAGAAGGACAUAUUAAUU | 39.3 | 86.1 | – | – |
| ACAUGAGGAUCACCCAUGUAGAAUGAAGAAGGUACUAUAUAGAUAUACACCCUAUGUCUAUAUAGUAAGGAUAUUCUAAUAAUU | – | – | 6.45 | 6.35 |
| AUAGCUCCCUAGAAGGGCCAACCAGUAUUCCAUCAGGUAUUUGCGGUAGGUAGGAUAUGGGACAUGAGGAUCACCCAUGUGUAG | – | – | 35.8 | 25.8 |
| UGGCUACAUGAGGAUCACCCAUGUCAGGAUAUGCCGUUAAAUUAACAUCAACGUACGGGUAGAAGGGACUGCGU | 24.3 | 23 | – | – |
| UGGUACUAGGGAGGAUAUGGGAAGAUACAUGAGGAUCACCCAUGUUUAAGAAUGCCGAGAGGCAACUAGAAGGCCCUAGUACUU | – | – | 448 | 20.2 |
| CUGAAGAUAUCAGGAUAUCUAUUUCCUACAUGAGGAUCACCCAUGUAGGUGAUCAGCCGAGUAAAGGAGAAGGGAUAUCUUUAG | – | – | 27.1 | 10.1 |
| CAUUAAUUCAUUAUAGUAAUUAUACAGGAUAUGUUACAUGAGGAUCACCCAUGUAUUCAUGGUAAACAGAAGGGUAAUACAAGA | 13.8 | 16.3 | – | – |
| GCUGGGUAGGCAGGAUAUCCUCGCGCAAACACAUGAGGAUCACCCAUGUACACAAAACGUGAUAUGGAGAAGGGCCGACCCACA | – | – | 22.4 | 5.72 |
| AUCGAACAUGAGGAUCACCCAUGUCAGUCGAACCAAGGAUAUGGGCAGGGUUCUCUUGCACCAGAAGGUGGCUAAA | – | – | 56.9 | 95.7 |
| UUCCGCGUUGUAAGGAUAUCUAAUUCUUAUGAAAUAGAGAAGGUACAUGAGGAUCACCCAUGUACUUGGGACUA | 18.7 | 22.4 | – | – |
| GGGCACAAAGGAUAUACAUGAGGAUCACCCAUGUUCACCACAACAUGUUACUGCCCAAGUAGAAGGUUGGCCCA | 38.7 | 288 | – | – |
| ACUGUCCGAGAGAAGGGAACAUGAGGAUCACCCAUGUUACCUCACCUGGUGACGGAACUCCAAGUUCAGGAUAUCUCGAGCGGC | 4.85 | 5.98 | – | – |
| AAUGGGCACCAGAAGGACAUGAGGAUCACCCAUGUAGGAUAUGGGCGUUGAAGAUGUCUGAACGAGUUGCUGGAAGGAUAUGGG | – | – | 305 | 41 |
| AAAACAUGAGGAUCACCCAUGUUUAGAUCGGUCGAUAGAAGUGAGGAUAUACUAAGUUAAGGCUGGUAGAAGGCACUGGGUACA | – | – | 26.9 | 27.5 |
| GUCAUCUCAUGAGGAUAUGCUCGGGUUUCCCGAGCAGAAGGCAUGUCAUAAGACAUGAGGAUCACCCAUGUAUUUAAGAUUGUA | – | – | 49.6 | 8.92 |
| AAACAGGGAGGAUAUACAUAGAUCCUCUAACCUAAUAGGUCACAUGAGGAUCACCCAUGUAGAAGGCCCUUAGG | 12.4 | 12.2 | – | – |
| CAGAAGUCAGGAUAUGCAUGGCGGGACUUGCGUCGUGGCGUGCAGAAGGGACAUGAGGAUCACCCAUGUAAAGG | 174 | 300 | – | – |
| ACCAUUUACUAAUUGUCUAUACAUGAGGAUCACCCAUGUUAUGAGGAUAUCAUCGUGAAACACGAUGAGAAGGCAUAGCAUUCG | 64.5 | 213 | – | – |
| AUAACGUCAGGAUAUUUCCAGAGGGUCAUAGGACCCAUUGGAAAGAAGGGACAUGAGGAUCACCCAUGUCGGUG | 136 | 391 | – | – |
| GGAUAGGACAGAGGAUAUACUUGCUAGAGAUACUAGCAAAAUUUCCUCACAUGAGGAUCACCCAUGUAGAAGGCUGUCCUAUCG | 6.95 | 54.5 | – | – |
| UUCGCUAAGGUGUAGCGAGACUUGCAAGAAGGGUGAUGCACAUGAGGAUCACCCAUGUAAGCCUUACAGGAUAUUGCUUGCCGA | – | – | 600 | 220 |
| AUAUAUAGUGUGAGGAUAUGCUGGUCCUUGGAUCAGCAGAAGGCACAUGAGGAUCACCCAUGUAGUUAAAUAUA | 36 | 107 | – | – |
| ACGUCUUAGUAGAAGGGACAUCGGCUGGUAAGCAUCAUCUCCUUCUCACAUGAGGAUCACCCAUGUCAGGAUAUACUAAGAUAC | 12.9 | 38.7 | – | – |

| Sequence | apparent Kd [1] [nM] | apparent Kd [2] [nM] | apparent Kd [3] [nM] | apparent Kd [4] [nM] |
| --- | --- | --- | --- | --- |
| GGAUUUCCUGAGGAUAUUGCAUCACCUGAUUUAUAAGAAGGCAGAACAUGAGGAUCACCCAUGUGGGUAUUCGG | 27.6 | 37.4 | – | – |
| UCGGAGAAAGGAUAUACACCAAGGGUAUAGUAGGAUCCUGGACAUGAGGAUCACCCAUGUAGAAGGUUCACUGC | 60.1 | 31.1 | – | – |
| UUAUACAUUCGAGGAUAUCGGUGAGAAAUCUUUCGAGAAGGCGAUUCAUGAUUUAUUAUCCUGGACAUGAGGAUCACCCAUGUA | – | – | 79.8 | 60.9 |
| CGUCCACAUGAGGAUCACCCAUGUUAGGAUAUAAACGCCGUAGUCCAAGGACGGGCCUUUAGAAGGAGCGCGGG | 13.9 | 25.6 | – | – |
| UAAUAAUAAUAAUAAUGGACGAUACAUGAGGAUCACCCAUGUAAGGAUAUGCAGUGGAAUACACUGCAGAAGGUACAUACGUCC | 15.7 | 23 | – | – |
| AUAAUGUGAGGAUAUACAUGAGGAUCACCCAUGUAAUUAAAUCGGAGAGCCACAUUUCGUAGAAGGUACAUUUA | 20.7 | 22.6 | – | – |
| ACUUGUUAUUUAAUCAUUGAAUUGUAGGAUAUACUUACAUGAGGAUCACCCAUGUUAACAUGGAUGUAGAAGGACAUCUCAUUU | 98.9 | 55.1 | – | – |
| GUAGAGUAGUGAGGAUAUACGAGAUCGAUAGAUCGGCGAUCCAUUAAUACAUGAGGAUCACCCAUGUAGAAGGCACUUCUCUAC | 6.31 | 76.7 | – | – |
| GACUGAAUACAGAAGGUGUUUGACAUGAGGAUCACCCAUGUGUUAUUCAGAUUCAUAGAAUAUAACAAGGAUAUGUAUAUAUCA | – | – | 228 | 61.6 |
| GGCGGUGAUCUAUUAGGACACAUGAGGAUCACCCAUGUGACAGAGGAUAUACGGAACUUUGGAUAGUAGAAGGCUGUCGCAAAA | 315 | 119 | – | – |
| AAGAGCGAUUCUCCCUUCCUACAUGAGGAUCACCCAUGUACGAGAAGGCGCCGUUUAUACAACGGUGAGGAUAUCGUGCGUUAC | 4.49 | 4.7 | – | – |
| CGCUAAGAUGGGUCUAAUGGACCACAGGAUAUGCUUGUACAUGAGGAUCACCCAUGUAAUAUUGUGCAGAAGGGUGGAUUUGCG | – | – | 18.9 | 7.03 |
| CCUCCACAUUAGGAUAUCGUCACACUAUUGUGACGAGAAGGAAUGACAUGAGGAUCACCCAUGUUAUCGUGAUG | 19.4 | 49.8 | – | – |
| GCGAAGGGAGGAUAUCCGCGCGCGCACAUGAGGAUCACCCAUGUGCGCGCGCGCGCGCGCGGAGAAGGCCCGGUGC | 16.4 | 13.4 | – | – |
| UACAUGAGGAUCACCCAUGUUUUGUCGUGUAUGGUAUUUAUCUAGGAUAUCAAUCUAUUAAUUUAUGAGAAGGAGAAUAUUAAU | 35.5 | 39.7 | – | – |
| UUAAAUCAUGUAGGAUAUGCAUGGCGAAGCUACGCAGAAGGACAUGAGGAUCACCCAUGUUAUAGCGACCCAGUUCGGUUGCAA | 94.3 | 230 | – | – |
| AGGAAGUUAGGAUAUGCUGCUCGUCACUUGCGUGAUGAGUAGCAGAAGGAACAUGAGGAUCACCCAUGUAAAGA | 30.8 | 27.2 | – | – |
| UCAUUUCAGUAAGGAUAUUAAAACAUGACGAUACAUGAGGAUCACCCAUGUUAAGAAGGUACUAAUACAAAUAAUGCAUUGUUC | 14.7 | 15.5 | – | – |
| GUAGCAUACCGAGGAUAUUCAACCGGAAACGGAACAUGAGGAUCACCCAUGUGGCGAAAGCCUUGGGAGAAGGCGGAAUGCUAC | – | – | 77.5 | 20.6 |
| AAAUAGUUAGGAUAUACAUGAGGAUCACCCAUGUGGACUUAUGGCGAUUAAUUUAGUGGUAGAAGGGACUAAAA | 37.2 | 47.6 | – | – |
| GCGUUGAACGAGAAGGCCAAUACAUGAGGAUCACCCAUGUUAAGAUGUUUUGGAGGAUAUCGAUCGUCGUCUCAUGAGCAACGC | 5.3 | 6.24 | – | – |
| GGAUAGGACAGAGGAUAUACGUGCUAGAGAUACUAGCAAAAUUUCCUCACAUGAGGAUCACCCAUGUAGAAGGCUGUCCUAUGG | 16.6 | 402 | – | – |
| UUUUUAUUUGUAGGAUAUGGAGACAUGAGGAUCACCCAUGUAUGAUAAGAUAAAUUAUGAUGUGGCCAGAAGGAUAUUAUUUUU | – | – | 87.1 | 119 |
| GUGCCUUGGGAGAAGGUUAUUGGCAAAGCUAUUAAAGGAUAUUCAUACCGGAAACGGACAUGAGGAUCACCCAUGUGGCACAAA | – | – | 752 | 208 |
| GCAGGACAUGAGGAUCACCCAUGUCUCAAAUAUUGAGGAUAUGGACACGGUAUAUCCGAACCAGAAGGCAACCUGC | – | – | 48.6 | 39.8 |
| CGGAUUAUGUGAGGAUAUAAUCGUUUCCAUUGAUUAGAAGGCACAUGAGGAUCACCCAUGUGGCAUGUAAAGCCAUGUGACGCG | 108 | 109 | – | – |
| AUAUUGUGAGGAUAUCCAAUAUAUGACAUGAGGAUCACCCAUGUUUCCACUCGUACCUCCGGAGAAGGCACAUUUU | 27 | 24 | – | – |
